Laboratory results as given in ChEMBL document CHEMBL5712091, “Role of the GLUT1 Glucose Transporter in Postnatal CNS Angiogenesis and Blood-Brain Barrier Integrity” (Circ Res, 2020).
Activity calls are given as the source filed them. The rule behind the calls is not given here.

How the values were obtained:
[1] = molecular target: T1, Solute carrier family 2, facilitated glucose transporter member 1 (Homo sapiens) (UniProt P11166); assay: Inhibition of GLUT1 in human retinal microvascular endothelial cells assessed as decrease in glycolysis at 20 nmol/L; type: cell-based; conditions: Endothelial cell, time 2.0 hrs
T1 sequence (whole entry): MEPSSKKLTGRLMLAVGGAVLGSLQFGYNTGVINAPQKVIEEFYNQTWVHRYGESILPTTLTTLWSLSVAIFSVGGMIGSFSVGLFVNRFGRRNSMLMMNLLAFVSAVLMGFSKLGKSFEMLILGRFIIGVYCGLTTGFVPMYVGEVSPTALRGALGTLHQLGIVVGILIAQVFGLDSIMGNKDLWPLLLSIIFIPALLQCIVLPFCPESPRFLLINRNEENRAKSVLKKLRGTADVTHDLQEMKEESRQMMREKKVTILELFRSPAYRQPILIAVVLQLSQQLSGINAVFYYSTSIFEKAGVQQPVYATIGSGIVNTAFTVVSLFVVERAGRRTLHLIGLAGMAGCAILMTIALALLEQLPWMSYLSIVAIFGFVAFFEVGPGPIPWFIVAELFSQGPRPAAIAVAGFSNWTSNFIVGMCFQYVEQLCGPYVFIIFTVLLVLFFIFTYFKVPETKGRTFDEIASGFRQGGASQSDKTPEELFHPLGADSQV
In short: (§1)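 Glycolytic flux read as 3H2O release: cells kept 2 hrs in culture medium containing D-[5-3H]-glucose at 0.4 µCi/ml final. Supernatant sealed in glass vials, 3H2O captured over 48 h at 37°C on water-soaked paper in hanging wells, then counted by scintillation. Inhibitor exposure 24 hrs from the day after seeding.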

[2] = molecular target: T1, Solute carrier family 2, facilitated glucose transporter member 1 (Homo sapiens); assay: Inhibition of GLUT1 in human brain microvascular endothelial cells assessed as decrease in glycolysis at 20 nmol/L; conditions: Endothelial cell; in short: as §1
[3] = molecular target: T1, Solute carrier family 2, facilitated glucose transporter member 1 (Homo sapiens); assay: Inhibition of GLUT1 in human brain microvascular endothelial cells assessed as decrease in sprouting angiogenesis; conditions: Endothelial cell, dose 20.0 nmol/L
In short: (§2)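 Spheroids of 1000 ECs per 25 µl hanging drop formed overnight in 20% methylcellulose/EGM2, then embedded in 5 mg/ml fibrinogen gel in EGM2 with or without inhibitor and/or 1 µg/ml mitomycin C. Same medium overlaid on gel. Fixed with 4% PFA after 24 hrs and photographed.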

[4] = molecular target: T2, Solute carrier family 2, facilitated glucose transporter member 1 (Mus musculus) (UniProt P17809); assay: Inhibition of GLUT1 in mouse BEND3 cells assessed as increase in p53/p21 ratio at 20 nmol/L by Western blot analysis; type: cell-based
T2 sequence (whole entry): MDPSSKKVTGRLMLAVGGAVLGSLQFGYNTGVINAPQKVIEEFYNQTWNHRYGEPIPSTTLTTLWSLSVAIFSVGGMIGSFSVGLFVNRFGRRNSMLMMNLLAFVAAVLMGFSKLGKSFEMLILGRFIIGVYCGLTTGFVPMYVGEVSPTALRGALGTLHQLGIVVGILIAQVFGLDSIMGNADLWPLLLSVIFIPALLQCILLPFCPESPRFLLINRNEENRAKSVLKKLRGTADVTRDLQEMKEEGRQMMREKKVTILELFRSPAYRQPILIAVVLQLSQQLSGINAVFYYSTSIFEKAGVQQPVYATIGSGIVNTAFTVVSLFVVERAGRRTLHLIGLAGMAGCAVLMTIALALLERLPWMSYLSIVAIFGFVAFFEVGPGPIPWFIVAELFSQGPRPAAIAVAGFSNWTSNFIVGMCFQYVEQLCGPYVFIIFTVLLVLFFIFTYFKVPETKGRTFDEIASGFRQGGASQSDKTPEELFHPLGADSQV
In short: (§3)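 bEND3 lysed in Laemmli buffer, denatured 5 min at 95°C, and 15 µg protein run on 4-20% gels and transferred to PVDF. Probed overnight in 5% milk/TBST with antibodies to phospho-AMPKα (Thr172), AMPKα, p53 and p21, with β-actin.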

[5] = molecular target: T1, Solute carrier family 2, facilitated glucose transporter member 1 (Homo sapiens); assay: Inhibition of GLUT1 in HUVEC assessed as decrease in sprouting angiogenesis at 40 nmol/L; type: cell-based; in short: as §2
[6] = molecular target: T2, Solute carrier family 2, facilitated glucose transporter member 1 (Mus musculus); assay: Inhibition of GLUT1 in mouse BEND3 cells assessed as slight decrease in cell migration at 20 nmol/L by scratch wound assay; type: cell-based
In short: (§4)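 Confluent monolayers, pre-treated 24 hrs with inhibitor or 1 µg/ml mitomycin C where indicated, scratched with a pipette tip and imaged (T0). Then incubated in EGM2 and fixed with 4% PFA when control closure was near complete. Gap areas measured; closure % = (1 − Tx gap/T0 gap) × 100.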

[7] = molecular target: T2, Solute carrier family 2, facilitated glucose transporter member 1 (Mus musculus); assay: Inhibition of GLUT1 in mouse BEND3 cells assessed as cell migration at 20 nmol/L by scratch wound assay in presence of mitomycin C; type: cell-based; in short: as §4
[8] = molecular target: T2, Solute carrier family 2, facilitated glucose transporter member 1 (Mus musculus); assay: Inhibition of GLUT1 in mouse BEND3 cells assessed as decrease in cell proliferation at 20 nmol/L; type: cell-based
In short: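 Proliferation measured after 24 hrs of inhibitor as [6-3H]-thymidine incorporation: 2 hrs with 1 µCi/ml final in culture medium, ethanol fixation 15 min at 4°C, 10% TCA precipitation, 0.1 N NaOH lysis, and scintillation counting.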

[9] = molecular target: T2, Solute carrier family 2, facilitated glucose transporter member 1 (Mus musculus); assay: Inhibition of GLUT1 in mouse BEND3 cells assessed as reduced phosphorylation of RPS6 at 20 nmol/L by Western blot analysis; type: cell-based
[10] = molecular target: T2, Solute carrier family 2, facilitated glucose transporter member 1 (Mus musculus); assay: Inhibition of GLUT1 in mouse BEND3 cells assessed as reduced phosphorylation of S6K1 at 20 nmol/L by Western blot analysis; type: cell-based
[11] = molecular target: T2, Solute carrier family 2, facilitated glucose transporter member 1 (Mus musculus); assay: Inhibition of GLUT1 in mouse BEND3 cells assessed as increase in AMP/ATP ratio at 20 nmol/L; type: cell-based
[12] = molecular target: T2, Solute carrier family 2, facilitated glucose transporter member 1 (Mus musculus); assay: Inhibition of GLUT1 in mouse BEND3 cells assessed as decrease in [14C]-3-O-methylglucose transport after 2 hrs by glucose transport assay; type: cell-based
In short: (§5)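 Cells pre-held 2 hrs at 37°C in serum-free DMEM with inhibitor or DMSO vehicle, DPBS-washed, then given 20 mM 3-O-methylglucose carrying 1 µCi/ml [14C]-3MG in DPBS plus inhibitor for 30 min uptake. Stopped and washed with ice-cold 50 mM glucose in PBS, lysed in 0.1 N NaOH, counted by liquid scintillation. Triplicate measurements.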

[13] = molecular target: T1, Solute carrier family 2, facilitated glucose transporter member 1 (Homo sapiens); assay: Inhibition of GLUT1 in HUVEC assessed as decrease in glucose transport; type: cell-based; in short: as §5
[14] = molecular target: T2, Solute carrier family 2, facilitated glucose transporter member 1 (Mus musculus); assay: Inhibition of GLUT1 in mouse BEND3 cells assessed as activation of AMPK at 20 nmol/L by Western blot analysis; type: cell-based; in short: as §3
[15] = molecular target: T2, Solute carrier family 2, facilitated glucose transporter member 1 (Mus musculus); assay: Inhibition of GLUT1 in mouse BEND3 cells assessed as decrease in glycolysis at 20 nmol/L relative to cytochalasin B; type: cell-based; conditions: time 2.0 hrs; in short: as §1
[16] = molecular target: T2, Solute carrier family 2, facilitated glucose transporter member 1 (Mus musculus); assay: Inhibition of GLUT1 in mouse BEND3 cells assessed as reduction in glycolytic metabolite at 20 nmol/L; type: cell-based
[17] = molecular target: T2, Solute carrier family 2, facilitated glucose transporter member 1 (Mus musculus); assay: Inhibition of GLUT1 in mouse BEND3 cells assessed as complete inhibition of [14C]-3-O-methylglucose transport at 20 nmol/L after 2 hrs by glucose transport assay; type: cell-based; in short: as §5
[18] = molecular target: T1, Solute carrier family 2, facilitated glucose transporter member 1 (Homo sapiens); assay: Inhibition of GLUT1 in human retinal microvascular endothelial cells assessed as decrease in sprouting angiogenesis; type: cell-based; conditions: Endothelial cell; in short: as §2
[19] = molecular target: T1, Solute carrier family 2, facilitated glucose transporter member 1 (Homo sapiens); assay: Inhibition of GLUT1 in HUVEC assessed as decrease in glycolysis; type: cell-based; in short: as §1
[20] = molecular target: T2, Solute carrier family 2, facilitated glucose transporter member 1 (Mus musculus); assay: Inhibition of GLUT1 in mouse primary endothelial cells assessed as decrease in glucose transport; type: cell-based; conditions: Endothelial cell
[21] = molecular target: T1, Solute carrier family 2, facilitated glucose transporter member 1 (Homo sapiens); assay: Inhibition of GLUT1 in HUVEC assessed as sprouting angiogenesis at 40 nmol/L in presence of mitomycin C; type: cell-based; in short: as §2
[22] = molecular target: T2, Solute carrier family 2, facilitated glucose transporter member 1 (Mus musculus); assay: Inhibition of GLUT1 in mouse primary endothelial cells assessed as decrease in glycolysis; type: cell-based; conditions: Endothelial cell; in short: as §1
[23] = molecular target: T2, Solute carrier family 2, facilitated glucose transporter member 1 (Mus musculus); assay: Inhibition of GLUT1 in mouse BEND3 cells assessed as reduced phosphorylation of mTORC1 at 20 nmol/L by Western blot analysis; type: cell-based
BEND3 [24] = assay: Inhibition of GLUT in mouse BEND3 cells assessed as decrease in cell migration at 20 micromol/L; type: cell-based; conditions: dose 20.0 µmol/L
BEND3 [25] = assay: Inhibition of GLUT in mouse BEND3 cells assessed as decrease in cell proliferation at 20 micromol/L; type: cell-based; conditions: dose 20.0 µmol/L
BEND3 [26] = assay: Inhibition of GLUT in mouse BEND3 cells assessed as decrease of [14C]-3-O-methylglucose transport at 20 micromol/L after 2 hrs by glucose transport assay; type: cell-based; conditions: dose 20.0 µmol/L
In short: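 bEND3 cells were treated with inhibitor or DMSO vehicle for 24 hrs, then held in serum-free DMEM for 2 hrs at 37°C with inhibitor or vehicle and washed. Uptake ran 30 min in DPBS with 20 mM 3-O-methylglucose plus 1 µCi/ml 14C-3MG, still with inhibitor. It was stopped with ice-cold 50 mM glucose in PBS, cells lysed in 0.1 N NaOH, and counted by LSC; triplicate.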

Q: Which inhibition [1] does the source give for `Cc1c(NC(=O)c2cc(C(N)=O)nc3cc(F)ccc23)c(C(F)(F)F)nn1Cc1ccc(C#N)cc1` here?
A: Active

Q: What about the inhibition [2] of the same compound?
A: Active

Q: And the inhibition [3]?
A: Active

Q: And the inhibition [4]?
A: Active

Q: What about the inhibition [5] of the same compound?
A: Active

Q: And the inhibition [6]?
A: Active

Q: And the inhibition [7]?
A: inactive

Q: What about the inhibition [8] of the same compound?
A: 40%

Q: And the inhibition [9]?
A: Active

Q: And the inhibition [10]?
A: Active

Q: What about the inhibition [11] of the same compound?
A: Active

Q: What about the inhibition [12] of the same compound?
A: Active

Q: What about the inhibition [13] of the same compound?
A: Active

Q: And the inhibition [14]?
A: Active

Q: What about the inhibition [15] of the same compound?
A: Active

Q: What about the inhibition [16] of the same compound?
A: Active

Q: What about the inhibition [17] of the same compound?
A: Active

Q: What about the inhibition [18] of the same compound?
A: Active

Q: What about the inhibition [19] of the same compound?
A: Active

Q: And the inhibition [20]?
A: Active

Q: What about the inhibition [21] of the same compound?
A: inactive

Q: And the inhibition [22]?
A: Active

Q: What about the inhibition [23] of the same compound?
A: Active

Q: Which inhibition (BEND3 [24]) does the source give for `C=C1[C@@H](C)[C@H]2[C@H](Cc3ccccc3)NC(=O)[C@]23OC(=O)/C=C/[C@H](O)CCC[C@@H](C)C/C=C/[C@H]3[C@@H]1O` here?
A: Active

Q: And the inhibition (BEND3 [25])?
A: Active

Q: And the inhibition (BEND3 [26])?
A: Active
